The values below come from ChEMBL document CHEMBL2434954, “Novel 6β-acylaminomorphinans with analgesic activity” (Eur J Med Chem, 2013).

The Ki is the dissociation constant of the complex between target and ligand, obtained from inhibition or displacement. Low readings indicate tighter binding, high ones weaker binding. As usually defined, the ED50 is the dose at which the effect has come halfway, by size or by number of responders. One may read the EC50 as the concentration needed to bring the measured effect to its halfway point.

Calls of active or inactive are those of the source.

Data set [1] deals with T1, Delta-type opioid receptor (Mus musculus, UniProt P32300). Put plainly: Displacement of [125I]-BNtxA from mouse cloned delta opioid receptor expressed in CHO cells after 90 mins. It is filed as cell-based. The essentials:
(§1)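 CHO membranes stably expressing cloned mouse MOR-1, DOR-1 or KOR-1 (30-40 μg/mL protein), competition against 0.1 nM 125I-BNtxA. Incubation 90 min at 25°C in 50 mM potassium phosphate pH 7.4, with 5 mM MgSO4 for MOR-1 only. Nonspecific binding with 8 μM levallorphan. Ki from IC50. Mean ± SEM, at least three replicates.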
(In a radioligand displacement assay an active substance lowers the binding of a labelled ligand.)

The subject of data set [2] is Mus musculus. Put plainly: Analgesic activity in sc dosed CD1 mouse assessed as increase in pain threshold by tail flick method. It is filed as functional. The essentials: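 Male CD-1 mice (25-35 g), radiant heat tail-flick. Baseline 2.0-3.0 s, mean of two trials. Cumulative s.c. dosing, tested 30 min after dose, groups n=10, two independent assays. Analgesia defined quantally as doubling or more of baseline latency.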
(In hot-plate and tail-flick tests a longer latency is read as antinociception.)

Data set [3] deals with T2, Mu-type opioid receptor (Mus musculus, UniProt P42866). In words: Displacement of [125I]-BNtxA from mouse cloned mu opioid receptor expressed in CHO cells after 90 mins. It is filed as cell-based. The essentials: as §1
In data set [4] the target is T3, Kappa-type opioid receptor (Mus musculus, UniProt P33534). In words: Displacement of [125I]-BNtxA from mouse cloned kappa opioid receptor expressed in CHO cells after 90 mins. It counts as cell-based. Summed up: as §1
The subject of data set [5] is Mus musculus. Put plainly: Toxicity in CD1 mouse assessed as respiratory depression at 24 mg/kg, sc measured after 15 to 35 mins. It is filed as organism-based. Set-up: dose 24 mg/kg, route subcutaneous. The following applies: in vivo. Summed up: (§2)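 Awake, freely moving adult male CD1 mice, pulse oximeter breath rate after 30 min habituation. 5-s average breath rate every 5 min. Baseline over 25 min before s.c. injection, then recorded from 15 min post-injection for 35 min. Groups n=3, saline control. Values given as percent of baseline.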

The species named for data set [6] is Mus musculus. In words: Selectivity ratio of EC50 for mouse cloned kappa opioid receptor to EC50 for mouse cloned mu opioid receptor by [35S]GTPgammaS binding assay. It is filed as functional. A general note: GTPγS resists hydrolysis and so accumulates on activated G proteins.
Data set [7] is filed under the species Mus musculus. Put plainly: Selectivity ratio of EC50 for mouse cloned delta opioid receptor to EC50 for mouse cloned mu opioid receptor by [35S]GTPgammaS binding assay. It counts as functional.
Data set [8] has as its system Mus musculus. In words: Analgesic activity in sc dosed CD1 mouse assessed as increase in pain threshold by tail flick method in presence of delta opioid receptor antagonist […]. It counts as functional, organism-based. The essentials:
(§3)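 Tail-flick test in CD1 mice (n=6 per group) given agonist 5 mg/kg s.c. alone or with antagonist s.c.: norBNI 10 mg/kg or β-FNA 40 mg/kg 24 h before, NTI 20 mg/kg 15 min before. Latency read 30 min after agonist. Two independent replications; ANOVA with Bonferroni test (p < 0.05).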

For data set [9], the target named is Mu-type opioid receptor (Mus musculus) (UniProt P42866). Put plainly: Agonist activity at mouse cloned mu opioid receptor expressed in CHO cells after 60 mins by [35S]GTPgammaS binding assay relative to DAMGO. It counts as functional, cell-based. The essentials: (§4)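 Membranes from transfected cells incubated with agonist 60 min at 30°C in 50 mM Tris-HCl pH 7.4, 3 mM MgCl2, 0.2 mM EGTA, 10 mM NaCl, with 0.05 nM [35S]GTPγS and GDP. Filtration on glass-fibre filters, scintillation counting. Basal binding with GDP and no drug. […] Mean ± SEM, three assays in triplicate.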

Data set [10] has as its target Delta-type opioid receptor (Mus musculus) (UniProt P32300). Put plainly: Agonist activity at mouse cloned delta opioid receptor expressed in CHO cells after 60 mins by [35S]GTPgammaS binding assay relative to DPDPE. It counts as functional, cell-based. The essentials:
as §4

Data set [11] has as its target T3, Kappa-type opioid receptor. In words: Agonist activity at mouse cloned kappa opioid receptor expressed in CHO cells after 60 mins by [35S]GTPgammaS binding assay. It is filed as functional, cell-based. The essentials: as §4
Data set [12] has as its target T2, Mu-type opioid receptor. Put plainly: Agonist activity at mouse cloned mu opioid receptor expressed in CHO cells after 60 mins by [35S]GTPgammaS binding assay. It is filed as functional, cell-based. Summed up:
(§5)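 Membranes from transfected cells incubated with agonist 60 min at 30°C in 50 mM Tris-HCl pH 7.4, 3 mM MgCl2, 0.2 mM EGTA, 10 mM NaCl, with 0.05 nM [35S]GTPγS and GDP. Filtration on glass-fibre filters, scintillation counting. Basal binding with GDP and no drug. Mean ± SEM, three assays in triplicate.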

For data set [13], the species on record is Mus musculus. Put plainly: Selectivity ratio of Ki for mouse cloned delta opioid receptor to Ki for mouse cloned mu opioid receptor.
Data set [14] deals with Kappa-type opioid receptor (Mus musculus) (UniProt P33534). Put plainly: Agonist activity at mouse cloned kappa opioid receptor expressed in CHO cells at 100 nM after 60 mins by [35S]GTPgammaS binding assay relative to U50488H. It is filed as functional, cell-based. The essentials: as §4
Data set [15] deals with Mus musculus. In words: Analgesic activity in sc dosed CD1 mouse assessed as increase in pain threshold by tail flick method in presence of kappa opioid receptor antagonist norBNI. It counts as functional, organism-based. Summed up:
as §3

In data set [16] the test system is Mus musculus. Put plainly: Analgesic activity in sc dosed CD1 mouse assessed as increase in pain threshold by tail flick method in presence of mu opioid receptor antagonist beta-FNA. It is filed as functional, organism-based. The essentials:
as §3

For data set [17], the target named is T1, Delta-type opioid receptor. Put plainly: Agonist activity at mouse cloned delta opioid receptor expressed in CHO cells after 60 mins by [35S]GTPgammaS binding assay. It counts as functional, cell-based. Summed up:
as §5

In data set [18] the test system is Mus musculus. Put plainly: Toxicity in CD1 mouse assessed as respiratory depression at 20 mg/kg, sc measured after 15 to 35 mins. Set-up: dose 20 mg/kg, route subcutaneous. It counts as organism-based. The following applies: in vivo. Summed up:
as §2

Data set [19] is filed under the species Mus musculus. Put plainly: Selectivity ratio of Ki for mouse cloned kappa opioid receptor to Ki for mouse cloned mu opioid receptor.

T3 sequence (P33534 whole entry): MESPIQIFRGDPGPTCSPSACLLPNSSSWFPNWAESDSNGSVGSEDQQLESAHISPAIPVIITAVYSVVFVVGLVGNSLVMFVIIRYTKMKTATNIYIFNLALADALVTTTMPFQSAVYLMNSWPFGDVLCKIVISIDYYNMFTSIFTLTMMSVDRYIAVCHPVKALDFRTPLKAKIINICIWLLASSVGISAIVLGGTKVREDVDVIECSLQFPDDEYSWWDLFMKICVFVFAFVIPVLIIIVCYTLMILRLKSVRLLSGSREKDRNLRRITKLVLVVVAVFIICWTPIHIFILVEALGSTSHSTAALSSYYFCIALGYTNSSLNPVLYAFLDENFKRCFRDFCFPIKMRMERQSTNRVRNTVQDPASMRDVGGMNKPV
T2 sequence (P42866 whole entry): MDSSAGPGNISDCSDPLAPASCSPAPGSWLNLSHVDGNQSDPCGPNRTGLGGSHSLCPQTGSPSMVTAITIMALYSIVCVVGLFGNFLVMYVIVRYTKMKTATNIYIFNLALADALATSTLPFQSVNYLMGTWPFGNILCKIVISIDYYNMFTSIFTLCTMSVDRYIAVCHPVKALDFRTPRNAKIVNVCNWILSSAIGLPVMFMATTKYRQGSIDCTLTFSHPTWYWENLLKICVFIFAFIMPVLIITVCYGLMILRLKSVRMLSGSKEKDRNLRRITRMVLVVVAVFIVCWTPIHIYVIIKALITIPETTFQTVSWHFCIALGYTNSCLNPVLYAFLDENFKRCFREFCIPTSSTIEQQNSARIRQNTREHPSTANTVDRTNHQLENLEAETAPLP
T1 sequence (P32300 whole entry): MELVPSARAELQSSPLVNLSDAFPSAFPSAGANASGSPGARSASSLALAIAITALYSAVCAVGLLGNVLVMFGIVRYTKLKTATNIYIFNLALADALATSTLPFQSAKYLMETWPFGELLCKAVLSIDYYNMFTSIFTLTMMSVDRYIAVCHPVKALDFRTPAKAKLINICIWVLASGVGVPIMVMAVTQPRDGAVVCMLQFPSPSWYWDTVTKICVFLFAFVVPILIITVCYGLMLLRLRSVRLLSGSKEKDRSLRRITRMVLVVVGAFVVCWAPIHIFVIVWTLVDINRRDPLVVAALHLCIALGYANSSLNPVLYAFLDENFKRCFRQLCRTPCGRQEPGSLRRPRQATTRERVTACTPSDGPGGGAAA
Kappa-type opioid receptor (Mus musculus), sequence (P33534 whole entry): as the sequence (P33534 whole entry) above
Mu-type opioid receptor (Mus musculus), sequence (P42866 whole entry): as the sequence (P42866 whole entry) above
Delta-type opioid receptor (Mus musculus), sequence (P32300 whole entry): as the sequence (P32300 whole entry) above

Consider `COc1ccc2c3c1O[C@H]1[C@H](NC(=O)/C=C/c4ccccc4)C=C[C@H]4[C@@H](C2)N(C)CC[C@@]341`, for which the Ki is greater than 100 nM in data set [1], 4.73 nM on Mu-type opioid receptor [3] and greater than 100 nM in data set [4]. Also, the ED50 in the data set with Mus musculus [2] was greater than 10 mg/kg.
As to `COc1ccc(/C=C/C(=O)N[C@@H]2C=C[C@H]3[C@H]4Cc5ccc(O)c6c5[C@@]3(CCN4C)[C@H]2O6)cc1`, the Ki turned out to be 15.3 nM in data set [1], 0.74 nM on Mu-type opioid receptor [3] and 5.43 nM in [4]. For the same compound, the ED50 with Mus musculus [2] is greater than 10 mg/kg.
For `COc1ccc2c3c1O[C@H]1[C@H](NC(=O)/C=C/c4cccc([N+](=O)[O-])c4)C=C[C@H]4[C@@H](C2)N(C)CC[C@@]341`, the inhibitory constant (Ki) was greater than 100 nM in [1], 3.74 nM on Mu-type opioid receptor [3] and greater than 100 nM in data set [4]. Further, the 50% effective dose (ED50) in the data set on Mus musculus [2] was greater than 10 mg/kg.
As for `CN1CC[C@]23c4c5ccc(O)c4O[C@H]2[C@H](NC(=O)/C=C/c2cccc([N+](=O)[O-])c2)C=C[C@H]3[C@H]1C5`, the results for the inhibition constant Ki (in data set [1]; on Mu-type opioid receptor [3]; in [4]) were 5.15 nM, 0.12 nM and 0.81 nM, respectively. The ED50 with Mus musculus [2] was greater than 10 mg/kg.
In the case of `COc1ccc(/C=C/C(=O)N[C@@H]2C=C[C@H]3[C@H]4Cc5ccc(OC)c6c5[C@@]3(CCN4C)[C@H]2O6)cc1`, the Ki in [1] was greater than 100 nM; on Mu-type opioid receptor [3], 25.2 nM; in data set [4], greater than 100 nM. In the data set with Mus musculus [2], the ED50 is greater than 10 mg/kg.
In the case of `COc1ccc2c3c1O[C@H]1[C@H](NC(=O)/C=C/c4ccc(Cl)cc4)C=C[C@H]4[C@@H](C2)N(C)CC[C@@]341`, the Ki in data set [1] was greater than 100 nM; on Mu-type opioid receptor [3], 3.81 nM; in [4], greater than 100 nM. Also, the 50% effective dose (ED50) in the data set with Mus musculus [2] is greater than 10 mg/kg.
Take `CN1CC[C@]23c4c5ccc(O)c4O[C@H]2[C@H](NC(=O)/C=C/c2ccc(Cl)cc2)C=C[C@H]3[C@H]1C5`: the inhibition constant Ki stood at 9.38 nM in [1], 0.15 nM on Mu-type opioid receptor [3] and 1.97 nM in [4]. Also, the 50% effective dose (ED50) with Mus musculus [2] was greater than 10 mg/kg.
As to `CN1CC[C@]23c4c5ccc(O)c4O[C@H]2[C@H](NC(=O)/C=C/c2ccccc2)C=C[C@H]3[C@H]1C5`, the Ki is 10.3 nM in [1], 0.1 nM on Mu-type opioid receptor [3] and 2.9 nM in data set [4]. Besides, the Activity result with Mus musculus [5] is reported as “Non-toxic”. Further, the 50% effective dose (ED50) with Mus musculus [2] was found to be 3.13 mg/kg. In addition, the Ratio EC50 in the data set listed under Mus musculus [6] is 25; in the data set filed under Mus musculus [7], 4. For the same compound, the result in the data set on Mus musculus [8] and with Mus musculus [16] was inactive. Moreover, the results for the Efficacy in [9], in [10] and in [14] were 95.3%, 102% and 106%, respectively. Also, the values for the EC50 (in data set [11]; at Mu-type opioid receptor [12]; in data set [17]) were 36.5 nM, 1.38 nM and 9.1 nM, respectively. Moreover, in the data set listed under Mus musculus [13], the Ratio Ki worked out at 103. The outcome in the data set with Mus musculus [15] was Active.
For `COc1ccc2c3c1O[C@H]1[C@H](NC(=O)/C=C/c4ccc(C(F)(F)F)cc4)C=C[C@H]4[C@@H](C2)N(C)CC[C@@]341`, the figures for the Ki (in data set [1]; on Mu-type opioid receptor [3]; in data set [4]) were greater than 100 nM, 5.44 nM and greater than 100 nM, respectively. Moreover, the ED50 in the data set with Mus musculus [2] is greater than 10 mg/kg.
Take `CN1CC[C@]23c4c5ccc(O)c4O[C@H]2[C@@H](O)C=C[C@H]3[C@H]1C5` [MORPHINE]: the ED50 in the data set on Mus musculus [2] was 4.96 mg/kg. For the same compound, the Activity entry in the data set with Mus musculus [18] is reported as “Toxic”.
Take `CN1CC[C@]23c4c5ccc(O)c4O[C@H]2[C@H](NC(=O)/C=C/c2ccc(C(F)(F)F)cc2)C=C[C@H]3[C@H]1C5`: the Ki in data set [1] stood at 14.5 nM; on Mu-type opioid receptor [3], 0.19 nM; in data set [4] it was 10.5 nM. In addition, in the data set on Mus musculus [2], the 50% effective dose (ED50) is greater than 10 mg/kg. The Ratio Ki in the data set listed under Mus musculus [19] is 55.4.
